# Source: PubChem
# A selection: hits, their analogues and other compounds. The true share with any hit is near 1.8%.
# CHRM4 antagonist – human M4 muscarinic receptor antagonists, primary screen, CHO cells, Fluo-8 calcium fluorescence; Muscarinic acetylcholine receptor M4 (Homo sapiens), P08173; CHO-hM4 cells, ACh EC80; inhibition, % at 3 µM; actives 0.73% (n = 360,000); AID 624125, 2012;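 active means inhibition above its plate's cutoff, the mean inhibition of sample wells plus 3 SD, cut at about 27% in these data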;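 further: 0% = acetylcholine EC80 with DMSO and 100% = DMSO without agonist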
# CHRM5 PAM – human M5 muscarinic receptor positive allosteric modulators, primary screen, CHO-K1 cells, Fluo-8 calcium fluorescence. CHO-K1 hM5, ACh EC20 PAM; 0% = ACh EC20, 100% = ACh EC100. activation, % at 3 µM. actives 0.3% (n = 360,000). AID 624038, 2012;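 active means activation above the run cutoff, the mean activation of all test compounds plus 3 SD, cut at about 18% in these data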
#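 Assay system: CHO-K1 hM5 cells. Also added: acetylcholine at EC20 concentration, added after compound. Dosing: 3 µM, single dose. Times: compound preincubation 140 s before EC20 acetylcholine addition. Signal: Fluo-8 calcium fluorescence. Measure: % activation relative to EC20 and EC100 ACh responses. Repeats: singlicate, one well per test compound.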
# CHRM5 antagonist – human M5 muscarinic receptor antagonists, primary screen, CHO cells, Fluo-8 calcium fluorescence; Muscarinic acetylcholine receptor M5 (Homo sapiens), P08912; CHO-hM5 cells, ACh EC80; inhibition, % at 3 µM; actives 0.59% (n = 360,000); AID 624040, 2012;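 active means inhibition above a per-plate cutoff, the mean of that plate's test compounds plus 3 SD, cut at about 27% in these data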;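 further: 0% = acetylcholine EC80 with DMSO and 100% = DMSO without agonist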
# M5 ag – human M5 muscarinic receptor agonists, primary screen, CHO-K1 cells, Fluo-8 calcium fluorescence; AID 624037, 2012; actives 0.19% (n = 360,000); CHO-K1 hM5 cells; 0% DMSO wells, 100% maximal acetylcholine response; activation, % at 3 µM;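 active means activation above the run's mean over test compounds plus 3 SD, cut at about 23% in these data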;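 further: signal is peak over basal fluorescence ratio across the kinetic read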
# CHRM4 PAM – human M4 muscarinic receptor positive allosteric modulators, primary screen, CHO-K1 cells, Fluo-8 calcium fluorescence; CHO-K1 hM4/Gqi5, ACh EC20; 0% = ACh EC20, 100% = maximal ACh; activation, % at 3 µM; actives 0.4% (n = 360,000);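 active means activation above its plate's cutoff, the mean activation of sample wells plus 3 SD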
# M4 ag – human M4 muscarinic receptor agonists, primary screen, CHO-K1 cells, Fluo-8 calcium fluorescence; actives 0.14% (n = 360,000); Muscarinic acetylcholine receptor M4 (Homo sapiens), P08173; CHO-K1 hM4/Gqi5; vehicle 0%, full acetylcholine response 100%; activation, % at 3 µM;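 active means activation above the run mean over all test wells plus 3 SD, cut at about 32% in these data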;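 further: peak over basal fluorescence ratio per well then scaled between controls; 0% = DMSO wells and 100% = acetylcholine at EC100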
# Starred values were filed as active, the others as inactive.
SMILES,CHRM4 antagonist,CHRM5 PAM,CHRM5 antagonist,M5 ag,CHRM4 PAM,M4 ag
CN1CCC(n2nccc2N)CC1,1,2,4,-1,-1,0
CC12CCC(=O)C=C1CC(O)C1C2CCC2(C)C1CCC2(C)O (configuration not stated),4,-1,17,0,0,1
COC(=O)C1=C(c2c(C)noc2C)C[C@@H]2CC[C@H]1N2C(=O)NC1CC1,0,6,0,2,3,0
COc1cccc(C(c2nnnn2-c2ccc3c(c2)OCCO3)N2CCC(n3c(=O)[nH]c4ccccc43)CC2)c1OC (configuration not stated),13,-10,15,30*,-10,23
O=C(c1ccc(Cl)cc1)C1CCCN(Cc2ccc3ncccc3c2)C1 (configuration not stated),28*,-30,14,-12,-22,8
O=C(N/N=C/C1C(=O)NC(=S)N(c2ccccc2)C1=O)c1cc(Br)c(O)c(Br)c1 (configuration not stated),9,-19,30*,1,-12,7
O=C1C2CCCN2C(c2cccnc2)N1c1ccc(Cl)cc1 (configuration not stated),1,3,-7,-2,30*,1
CN(C)P(=NC(=S)c1cccn1C)(N(C)C)N(C)C,20,-26,27*,-7,-15,1
O=[N+]([O-])c1ccc(N2CCCCC2)c2ncccc12,3,-10,27,-7,1,0
Cc1ccc(-c2cc(-c3ccccc3)cc(-c3ccccc3)[n+]2-c2ccc(C(=O)O)cc2)cc1,17,-1,4,1,25*,2
C[n+]1c(-c2ccccc2)c2cc(N)ccc2c2ccc(N)cc21,16,-14,14,3,-10,11
Nc1ccnn1C1CCNCC1,-5,-5,27*,-3,-1,0
CC(=O)O[C@H]1C[C@@H]2CC[C@@H]3[C@H](CC[C@]4(C)C(=O)CC[C@@H]34)[C@@]2(C)C[C@@H]1OC(C)=O,-24,-6,2,-3,-3,2
CCC(C)NC(=O)c1c(N)n(Cc2ccc3c(c2)OCO3)c2nc3ccccc3nc12 (configuration not stated),-9,19*,-5,9,5,4
O=C(COc1ccc2ccc(=O)oc2c1)N1CCC(C(=O)O)(c2ccccc2)CC1,6,3,6,3,-2,0
O=C(Nc1ccc(Cl)c(Cl)c1)c1ccco1,-2,13,-2,0,-3,2
Cc1cc(Br)cn2c(CC(=O)N3CCCCC3)c(-c3ccc(F)cc3)nc12,0,-3,5,3,4,4
C=CCNC(=S)Nc1ccc(OC(=O)Nc2ccc(Cl)c(Cl)c2)cc1,22,-9,28*,0,-9,9
Cc1ccc(C(=O)N/C(=C\Cl)P(=O)(c2ccccc2)c2ccccc2)cc1,-5,1,-13,-3,1,1
C=CCC1(Nc2ccccc2)CC(C)N(C)CC1C (configuration not stated),49*,-35,52*,-21,-51,1
COc1cccc(CCNCc2ccc(SC)cc2)c1,-18,4,-1,-4,11,3
CC1=C(O)C(=O)C=C2C1=CC=C1C2(C)CCC2(C)C3CC(C)(C(=O)O)CCC3(C)CCC12C (configuration not stated),91*,-23,37*,4,-11,11
C[N+]12CCC(CC1)C(=C(c1ccccc1)c1ccccc1)C2,97*,-19,99*,-9,-16,1
